The subject of series [1] is Lipid bilayer. Description: Binding affinity to DOPC-cholesterol liposome at 10 to 1000 uM after 45 mins by ellipsometry in presence of NaCl. The method in brief: (§1)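 Ellipsometry on DOPC-cholesterol bilayers deposited from DDM micelles onto silica. Peptide was added cumulatively in 10 mM Tris, pH 7.4, with 5 mM glucose at 37°C; […] adds 150 mM NaCl. Each step was followed 45 min to saturation. Adsorbed amount was calculated from refractive index and thickness, with dn/dc 0.154 cm3/g. Duplicates.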

Series [2] can be described thus: Stability of the compound at 136 uM after 4 hrs in presence of Pseudomonas aeruginosa elastase. Format: ADME. The method in brief:
(§2)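 Peptide at 136 µM was incubated with protease (peptide:enzyme 300:1) for 4 h at 37°C in 10 mM Tris, pH 7.4. The reaction was stopped by boiling in Laemmli buffer, then run on Tris-Tricine 16.5% SDS-PAGE and Coomassie stained. Band densitometry gave the undegraded fraction, normalized to peptide incubated without enzyme. Two separate experiments.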

The subject of series [3] is Staphylococcus aureus. Briefly: Antimicrobial activity against Staphylococcus aureus FDA 486 after 21 hrs by broth microdilution method. Format: functional. Particulars: FDA 486, 21 h. In outline: (§3)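 Microtiter broth dilution at 37°C for 21 h in DEAE-refined LB medium prepared in 10 mM Tris, pH 7.4. Bacteria were grown overnight in 3% trypticase soy broth, rinsed in Tris and used at about 10^6 CFU/ml. Final peptide was 0.6–80 µM in twofold steps. Growth was read visually as pellet and at OD540. MIC is >95% inhibition with no visible pellet. Two separate experiments.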

Series [4] can be described thus: Stability of the compound at 136 uM after 4 hrs in presence of human neutrophil elastase. Format: ADME. In outline:
as §2

Series [5] deals with Pseudomonas aeruginosa. Briefly: Antimicrobial activity against Pseudomonas aeruginosa ATCC 27853 after 21 hrs by broth microdilution method. Format: functional. The settings on record: ATCC 27853, 21 h. In outline: as §3
The test system of series [6] is Lipid bilayer. Briefly: Binding affinity to DOPC-cholesterol liposome at 10 to 1000 uM after 45 mins by ellipsometry. The method in brief: as §1
For series [7], the system named is Lipid bilayer. Description: Induction of DOPC-cholesterol liposome leakage in cell-free system at 0.1 to 1 uM after 45 mins. Format: functional. The method in brief: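 Carboxyfluorescein-loaded (100 mM, self-quenching) DOPC-cholesterol 3:2 unilamellar liposomes, about 110 nm, at 10 µM lipid in Tris buffer at 37°C with stirring. Peptide was added at a single concentration per experiment, between 0.01 and 1 µM. After a 10 min baseline, fluorescence increase was followed for 45 min and the limiting leakage level taken.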

A short description of series [8]: Stability of the compound at 136 uM after 4 hrs in presence of […] V8 protease. The series is classed as ADME. The method in brief:
as §2

Series [9] can be described thus: Toxicity in human erythrocytes at 60 uM by hemolysis assay in presence of serum. Format: cell-based. Particulars: erythrocyte.
For series [10], the system named is Staphylococcus aureus. Briefly: Antimicrobial activity against Staphylococcus aureus 2844 after 21 hrs by broth microdilution method. The settings on record: Staphylococcus aureus, 2844, 21 h. The series is classed as functional. The method in brief: as §3
In general terms: Dilution methods test growth across graded concentrations, often in twofold steps.

A short description of series [11]: Stability of the compound at 136 uM after 4 hrs in presence of aureolysin. Format: ADME. In outline: as §2
Series [12] deals with Pseudomonas aeruginosa. Briefly: Antimicrobial activity against Pseudomonas aeruginosa 15159 after 21 hrs by broth microdilution method. Format: functional. The settings on record: Pseudomonas aeruginosa, 15159, 21 h. In outline:
as §3

Series [13] relates to Staphylococcus aureus. Description: Antimicrobial activity against Staphylococcus aureus 29213 after 21 hrs by broth microdilution method. Format: functional. Particulars: Staphylococcus aureus, 29213, 21 h. In outline:
as §3

Series [14] concerns HaCaT. Briefly: Cytotoxicity against human HaCaT assessed at 6 to 60 uM by MTT assay. The series is classed as cell-based. The method in brief: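 HaCaT keratinocytes were seeded at 3,000 cells/well, grown to confluence in SFM-BPE-rEGF, and given 6 or 60 µM peptide overnight. MTT was then added for 1 h at 37°C and formazan dissolved in DMSO. Absorbance was read at 550 nm relative to untreated cells, with the 1% Triton X-100 signal as background. Triplicate.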
On the technique in general: Formazan colour is commonly taken as a measure of viable cells.

A short description of series [15]: Toxicity in human erythrocytes at 6 to 60 uM by hemolysis assay. The series is classed as cell-based. The settings on record: erythrocyte. The method in brief:
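EDTA-treated human erythrocytes were washed and used as a 5% suspension in PBS, pH 7.4. Cells were rotated end-over-end with peptide for 1 h at 37°C, then centrifuged. Hemoglobin was read at 540 nm relative to 2% Triton X-100, with spontaneous leakage as background. Triplicate.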

For series [16], the system named is HaCaT. Briefly: Cytotoxicity against human HaCaT assessed as LDH release at 6 to 60 uM. The series is classed as cell-based. In outline:
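HaCaT keratinocytes were seeded at 3,000 cells/well and grown to confluence in serum-free keratinocyte medium with BPE-rEGF. They were exposed overnight to 6 or 60 µM peptide in that medium. LDH release was measured against a 1% Triton X-100 control, with spontaneous release as background. Triplicate.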
In general terms: Release of lactate dehydrogenase indicates damage to the cell membrane.

Data on 3 compounds can be found in ChEMBL document CHEMBL1629621, “Evaluation of strategies for improving proteolytic resistance of antimicrobial peptides by using variants of EFK17, an internal segment of LL-37” (Antimicrob Agents Chemother, 2009).

The term MIC denotes the smallest concentration in the dilution series that meets the test's criterion for growth inhibition. A low value points to greater potency.

Converted amounts (≈) assume the structure as drawn. The source made the active and inactive calls. Where a SMILES comes first, the peptide text is derived from it.

For the compound `CC[C@H](C)[C@H](NC(=O)[C@H](CCCNC(=N)N)NC(=O)[C@H](CCC(N)=O)NC(=O)[C@@H](NC(=O)[C@@H](NC(=O)[C@H](CCCNC(=N)N)NC(=O)[C@H](CCCCN)NC(=O)[C@H](Cc1ccccc1)NC(=O)[C@@H](N)CCC(=O)O)[C@@H](C)CC)C(C)C)C(=O)N[C@@H](CCCCN)C(=O)N[C@@H](CC(=O)O)C(=O)N[C@@H](Cc1ccccc1)C(=O)N[C@@H](CC(C)C)C(=O)N[C@@H](CCCNC(=N)N)C(=O)N[C@@H](CC(N)=O)C(=O)N[C@@H](CC(C)C)C(=O)N[C@H](C(=O)O)C(C)C`, the outcome with Lipid bilayer [1] was inactive. In addition, the Stability entry was “Unstable” in series [2], “Unstable” in series [4], “Stable” in series [8] and “Unstable” in [11]. The MIC is 40 µM (≈ 87 µg/mL) in the series on Staphylococcus aureus [3]; 80 µM (≈ 174 µg/mL) in the series with Pseudomonas aeruginosa [5]; 20 µM (≈ 43.5 µg/mL) in the series with Staphylococcus aureus [10]; 80 µM (≈ 174 µg/mL) in the series on Pseudomonas aeruginosa [12]; 80 µM (≈ 174 µg/mL) in the series with Staphylococcus aureus [13]. For the same compound, the outcome with Lipid bilayer [6] and with Lipid bilayer [7] was Active. In addition, in series [9], the Activity entry is given as “Non-toxic”.
Turning to `CC[C@H](C)[C@H](NC(=O)[C@H](CCCNC(=N)N)NC(=O)[C@H](CCC(N)=O)NC(=O)[C@@H](NC(=O)[C@@H](NC(=O)[C@H](CCCNC(=N)N)NC(=O)[C@H](CCCCN)NC(=O)[C@H](Cc1ccccc1)NC(=O)[C@H](CCC(=O)O)NC(C)=O)[C@@H](C)CC)C(C)C)C(=O)N[C@@H](CCCCN)C(=O)N[C@@H](CC(=O)O)C(=O)N[C@@H](Cc1ccccc1)C(=O)N[C@@H](CC(C)C)C(=O)N[C@@H](CCCNC(=N)N)C(=O)N[C@@H](CC(N)=O)C(=O)N[C@@H](CC(C)C)C(=O)N[C@H](C(N)=O)C(C)C`, the outcome with Lipid bilayer [1] was inactive. Further, the Stability result in series [2], in series [4], in series [8] and in series [11] was “Unstable” in each case. Besides, the Activity result (with HaCaT [14]; in series [15]; in the series on HaCaT [16]) was “Toxic” each time. The MIC in the series with Staphylococcus aureus [3] came out at 5 µM (≈ 11.1 µg/mL); in the series with Pseudomonas aeruginosa [5] it was 10 µM (≈ 22.2 µg/mL); against Staphylococcus aureus [10] it was 5 µM (≈ 11.1 µg/mL); against Pseudomonas aeruginosa [12] it was 10 µM (≈ 22.2 µg/mL); against Staphylococcus aureus [13] it was 10 µM (≈ 22.2 µg/mL). In the series with Lipid bilayer [6], the outcome was Active.
Turning to `CC(C)C[C@H](NC(=O)[C@H](Cc1c[nH]c2ccccc12)NC(=O)[C@H](CC(=O)O)NC(=O)[C@H](CCCCN)NC(=O)[C@H](Cc1c[nH]c2ccccc12)NC(=O)[C@H](CCCNC(=N)N)NC(=O)[C@H](CCC(N)=O)NC(=O)[C@@H](NC(=O)[C@H](Cc1c[nH]c2ccccc12)NC(=O)[C@H](CCCNC(=N)N)NC(=O)[C@H](CCCCN)NC(=O)[C@H](Cc1c[nH]c2ccccc12)NC(=O)[C@@H](N)CCC(=O)O)C(C)C)C(=O)N[C@@H](CCCNC(=N)N)C(=O)N[C@@H](CC(N)=O)C(=O)N[C@@H](CC(C)C)C(=O)N[C@H](C(=O)O)C(C)C` (H-EWKRWVQRWKDWLRNLV-OH), the result in the series with Lipid bilayer [1] was inactive. For the same compound, the Stability entry in series [2] is listed as “Unstable”; in series [4], “Stable”; in [8], “Stable”; in series [11] it was “Stable”. Moreover, the Activity entry (in the series on HaCaT [14]; in series [15]; with HaCaT [16]) was “Toxic” each time. The MIC turned out to be 5 µM (≈ 12 µg/mL) against Staphylococcus aureus [3]; 10 µM (≈ 24 µg/mL) in the series on Pseudomonas aeruginosa [5]; 5 µM (≈ 12 µg/mL) against Staphylococcus aureus [10]; 20 µM (≈ 48 µg/mL) against Pseudomonas aeruginosa [12]; 10 µM (≈ 24 µg/mL) against Staphylococcus aureus [13]. The result with Lipid bilayer [6] and in the series on Lipid bilayer [7] was Active.
